Source: paper PMC6438620 (Bioorganic & medicinal chemistry letters, 2018)

What was measured:
[1] = Tissue distribution by LC-MS/MS after 7-day i.p. treatment; settings: 5 mg/kg i.p. daily for 7 days, 24 h after last injection
[2] = Toxicity in mice; settings: mouse, in vivo
Summary of the method: (§1)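 Female C57BL6 mice were dosed with test compound at 5 mg/kg i.p. once daily for seven consecutive days and sacrificed 24 h after the last injection. Blood clinical chemistry covered electrolytes, minerals, total protein, albumin, globulin, A/G ratio, BUN, ALT, AST, GLDH, ALP, bilirubin, amylase and creatine kinase.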

[3] = target: T1, D4 dopamine receptor (Homo sapiens, UniProt P21917); assay: PDSP primary binding and radioligand binding
T1 sequence (P21917 1-419): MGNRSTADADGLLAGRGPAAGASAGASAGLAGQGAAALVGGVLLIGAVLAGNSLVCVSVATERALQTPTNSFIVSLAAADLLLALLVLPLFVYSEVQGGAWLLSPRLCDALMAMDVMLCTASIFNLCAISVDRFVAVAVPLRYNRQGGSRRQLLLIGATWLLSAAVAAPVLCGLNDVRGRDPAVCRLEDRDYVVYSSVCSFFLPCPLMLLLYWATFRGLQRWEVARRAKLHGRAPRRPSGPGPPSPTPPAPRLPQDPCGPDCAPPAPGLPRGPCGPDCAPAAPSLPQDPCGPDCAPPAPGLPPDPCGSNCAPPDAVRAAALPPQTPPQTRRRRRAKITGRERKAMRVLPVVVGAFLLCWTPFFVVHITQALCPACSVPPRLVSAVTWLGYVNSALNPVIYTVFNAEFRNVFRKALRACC

[4] = tested on: LLC luc and MDA MB-231 cell lines; assay: MTT colorimetric cytotoxicity assay, values given over both cell lines; settings: for Cytotoxic activity compared with penfluridol: MTT, LLC luc and MDA MB-231
[5] = Clinical chemistry analysis of blood samples; type: in vivo, C57BL6 mice; settings: 5 mg/kg, daily i.p. dosing for 7 days, n = 5
Summary of the method: as §1

[6] = target: H1 (histamine receptor 1) (Homo sapiens, UniProt P35367); assay: PDSP primary binding and radioligand binding
Chain of H1 (histamine receptor 1) (P35367 whole entry): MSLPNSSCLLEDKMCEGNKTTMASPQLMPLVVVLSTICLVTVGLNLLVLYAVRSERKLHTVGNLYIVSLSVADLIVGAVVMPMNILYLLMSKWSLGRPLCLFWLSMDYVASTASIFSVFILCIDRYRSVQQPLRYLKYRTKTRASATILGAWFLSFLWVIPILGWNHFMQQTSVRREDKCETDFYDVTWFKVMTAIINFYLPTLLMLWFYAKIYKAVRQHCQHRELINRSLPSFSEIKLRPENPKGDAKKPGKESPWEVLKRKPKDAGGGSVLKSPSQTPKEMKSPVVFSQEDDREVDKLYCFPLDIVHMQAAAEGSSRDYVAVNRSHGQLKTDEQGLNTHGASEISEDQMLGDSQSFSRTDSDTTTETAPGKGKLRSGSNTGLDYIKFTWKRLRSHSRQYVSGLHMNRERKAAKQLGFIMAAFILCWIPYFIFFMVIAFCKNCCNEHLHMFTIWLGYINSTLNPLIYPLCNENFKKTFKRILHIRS

[7] = tested on: serotonin receptors; assay: PDSP binding at serotonin receptor subtypes
[8] = target: H2 (histamine receptor 2) (Homo sapiens, UniProt P25021); assay: PDSP primary binding and radioligand binding
Chain of H2 (histamine receptor 2) (P25021 whole entry): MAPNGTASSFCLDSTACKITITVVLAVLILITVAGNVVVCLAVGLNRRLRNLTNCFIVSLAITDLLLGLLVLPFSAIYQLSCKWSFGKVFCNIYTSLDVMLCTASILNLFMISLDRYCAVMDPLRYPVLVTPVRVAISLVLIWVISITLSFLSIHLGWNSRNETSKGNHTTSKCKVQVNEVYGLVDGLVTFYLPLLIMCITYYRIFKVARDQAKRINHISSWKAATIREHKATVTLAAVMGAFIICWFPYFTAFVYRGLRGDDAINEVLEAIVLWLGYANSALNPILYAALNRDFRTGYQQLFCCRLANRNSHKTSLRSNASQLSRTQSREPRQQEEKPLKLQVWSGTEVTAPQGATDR

Row | SMILES | Distribution pattern: accumulation of the drug [1] | Toxicity in mice [2] | Cytotoxic activity compared with penfluridol [4] | Alkaline phosphatase (ALP) levels [5] | Blood urea nitrogen (BUN) levels [5] | Glutamate dehydrogenase (GLDH) [5] | Inhibition at some serotonin receptors ([7]; primary binding) | other results
1 | OC1(c2ccc(Cl)c(C(F)(F)F)c2)CCN(CCCCC(c2ccc(F)cc2)c2ccc(F)cc2)CC1 [8a] | predominantly in the adipose tissue and lungs | no toxicity in mice | – | – | – | – | – | Level of the drug in the brain relative to penfluridol [1]: higher level of the drug in the brain relative to penfluridol; Ki [3]: 25 nM
2 | OC1(c2ccc(Cl)c(C(F)(F)F)c2)CCN(CCCC(c2ccccc2)c2ccccc2)CC1 [8b] | – | – | reduced activity | – | – | – | – | –
3 | COc1ccc(N(CCCCN2CCC(O)(c3ccc(Cl)c(C(F)(F)F)c3)CC2)c2ccc(OC)cc2)cc1 [8c] | – | no toxicity in mice | – | None of these changes was observed | None of these changes was observed | None of these changes was observed | – | Concentration of the drug in all tested samples (plasma, brain, lungs, adipose tissue) [1]: lower concentration of the drug in all tested samples
4 | OC1(c2ccc(Cl)c(C(F)(F)F)c2)CCN(CCCCN(c2ccc(F)cc2)c2ccc(F)cc2)CC1 [11b] | – | – | – | – | – | – | 50–80% | Activity at H1 receptor [6]: abolished activity; Change of Ki values compared to penfluridol ([7]; other serotonin receptor subtypes): 3–16 fold; Inhibition levels at other serotonin receptor subtypes ([7]; primary binding, other serotonin receptor subtypes): > 90%; Activity at H2 receptor [8]: abolished activity
5 | OC1(c2ccc(Cl)c(C(F)(F)F)c2)CCN(CCCCCc2ccc(F)cc2)CC1 [compound 13] | – | – | reduced activity | – | – | – | – | –
6 | OC1(c2ccc(Cl)c(C(F)(F)F)c2)CCN(CCCC(c2ccc(F)cc2)c2ccc(F)cc2)CC1 [penfluridol, reference compound] | predominantly in the adipose tissue and lungs | – | – | decreased ALP levels | decreased BUN levels | increased GLDH | 95–100% | IC50 ([4]; Homo sapiens, MDA-MB-231, read-out: IC50 (cytotoxicity, MTT)): 4300 to 5100 nM
